Laboratory results taken from ChEMBL document CHEMBL1157797, “The alternative medicine pawpaw and its acetogenin constituents suppress tumor angiogenesis via the HIF-1/VEGF pathway” (J Nat Prod, 2010).
Active and inactive are the calls of the source. No cut-off for these calls is given here.

Legend:
[1] = tested on: T47D; assay: Inhibition of ATP in human T47D cells under hypoxia for 16 hrs at 0.1 to 0.3 uM; assay type: functional, cell-based
[2] = target: T1, Hypoxia inducible factors; HIF-1-alpha, HIF-2-alpha (Homo sapiens, UniProt Q16665+Q99814); assay: Inhibition of hypoxia-induced HIF1 activation in human PC3 cells by HRE3-TK-luc reporter assay; assay type: cell-based; details: PC-3, concentration not given here
Method in brief: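 HIF-1 activation in PC-3 cells induced by hypoxia (1% O2) and read with the pHRE3-TK-Luc luciferase reporter. Concentration-response, IC50/EC50 derived. Data are means ± SEM, n = 3.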

[3] = tested on: T47D; assay: Cytotoxicity against human T47D cells assessed as suppression of cell proliferation under normoxic condition after 48 hrs relative to control; assay type: functional, cell-based
Method in brief: (§1)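 Four human tumour lines (T47D, MDA-MB-231, PC-3, DU-145) exposed to acetogenins (1 to 100 nM, half-log steps) or crude extract (0.01 to 1 μg/mL, half-log steps) for 48 h, either normoxic (95% air) or hypoxic (1% O2). Proliferation/viability expressed relative to untreated control. Final solvent below 0.5% (v/v).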

[4] = tested on: T47D; assay: Cytotoxicity against human T47D cells assessed as suppression of cell proliferation under hypoxic condition after 48 hrs relative to control; assay type: functional, cell-based; method in brief: as §1
[5] = tested on: MDA-MB-231; assay: Cytotoxicity against human MDA-MB-231 cells assessed as suppression of cell proliferation under normoxic condition after 48 hrs relative to control; assay type: functional, cell-based; method in brief: as §1
[6] = tested on: MDA-MB-231; assay: Cytotoxicity against human MDA-MB-231 cells assessed as suppression of cell proliferation under hypoxic condition after 48 hrs relative to control; assay type: functional, cell-based; method in brief: as §1
[7] = tested on: PC-3; assay: Cytotoxicity against human PC3 cells assessed as suppression of cell proliferation under normoxic condition after 48 hrs relative to control; assay type: functional, cell-based; method in brief: as §1
[8] = tested on: PC-3; assay: Cytotoxicity against human PC3 cells assessed as suppression of cell proliferation under hypoxic condition after 48 hrs relative to control; assay type: functional, cell-based; method in brief: as §1
[9] = tested on: DU-145; assay: Cytotoxicity against human DU145 cells assessed as suppression of cell proliferation under normoxic condition after 48 hrs relative to control; assay type: functional, cell-based; method in brief: as §1
[10] = tested on: DU-145; assay: Cytotoxicity against human DU145 cells assessed as suppression of cell proliferation under hypoxic condition after 48 hrs relative to control; assay type: functional, cell-based; method in brief: as §1
[11] = tested on: T47D; assay: Inhibition of hypoxia-induced VEGF protein expression in human T47D cells at 0.03 to 0.1 uM in presence of 1% O2; assay type: functional, cell-based
Method in brief: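 T47D cells exposed to hypoxia with test agent. Secreted VEGF protein in the conditioned medium measured by ELISA and normalised to cellular protein. Mean + SD, n = 3; p values compared with the hypoxia-induced sample.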

[12] = tested on: HUVEC; assay: Inhibition of VEGF-induced angiogenesis in HUVEC cells at 0.1 uM by tube formation assay; assay type: functional, cell-based; details: Homo sapiens
[13] = tested on: T47D; assay: Inhibition of normoxic human T47D cells at 0.1 uM by tube formation assay; assay type: functional, cell-based
Method in brief: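 Conditioned media from T47D cells (normoxic, hypoxic, or hypoxic plus treatment) applied to HUVEC on Matrigel. Tube length and branching points quantified in three random fields, expressed as % of the normoxic-cell medium, mean ± SD.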

[14] = tested on: T47D; assay: Inhibition of hypoxia-induced HIF1alpha protein accumulation in nucleus of human T47D cells by Western blot analysis; assay type: functional, cell-based
Method in brief: (§2)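 T47D cells exposed to hypoxia (1% O2, 4 h) with or without treatment. Nuclear extracts prepared and probed for HIF-1α and HIF-1β by Western blot.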

[15] = tested on: T47D; assay: Inhibition of hypoxia-induced HIF1beta protein accumulation in nucleus of human T47D cells by Western blot analysis; assay type: functional, cell-based; method in brief: as §2
[16] = tested on: T47D; assay: Inhibition of hypoxia-induced HIF1beta protein subcellular localization in human T47D cells at 0.3 uM by immunofluorescence based assay; assay type: functional, cell-based
[17] = tested on: T47D; assay: Inhibition of mitochondrial respiratory chain complex 1 in human T47D cells assessed as decrease in oxygen consumption; assay type: functional, cell-based
Method in brief: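 Oxygen consumption measured in T47D cells; mean ± SD of three independent experiments. For complex I, cells were permeabilised with digitonin (30 μM) and respiration started with malate plus pyruvate. Follow-up additions: succinate (complex II substrate), antimycin A, and TMPD/ascorbate to test complexes II–IV.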

[18] = tested on: PC-3; assay: Cytotoxicity against human PC3 cells assessed as suppression of cell proliferation under normoxic condition at 100 nM after 6 days relative to control; assay type: functional
[19] = tested on: DU-145; assay: Cytotoxicity against human DU145 cells assessed as suppression of cell proliferation under normoxic condition at 100 nM after 6 days relative to control; assay type: functional
[20] = target: T1, Hypoxia inducible factors; HIF-1-alpha, HIF-2-alpha; assay: Inhibition of chemical hypoxia-induced HIF1 activation in human T47D cells in presence of 1, 10-phenanthrolin by HRE3-TK-luc reporter assay; assay type: cell-based
[21] = target: T1, Hypoxia inducible factors; HIF-1-alpha, HIF-2-alpha; assay: Inhibition of hypoxia-induced HIF1 activation in human T47D cells in presence of 1% O2 by HRE3-TK-luc reporter assay; assay type: cell-based
Method in brief: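 T47D cells carrying the pHRE3-TK-Luc reporter, made hypoxic at 1% O2. HIF-1 activation read as luciferase signal over a concentration range, giving IC50. Data are means ± SEM, n = 3.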

[22] = tested on: T47D; assay: Inhibition of hypoxia-induced GLUT1 mRNA expression in human T47D cells at 0.1 uM in presence of 1% O2 for 16 hrs by RT-PCR; assay type: functional
Method in brief: (§3)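 T47D cells treated under hypoxia (1% O2, 16 h). GLUT-1 or VEGF mRNA measured by quantitative real-time RT-PCR and normalised to 18S rRNA. Reported relative to the normoxic control, mean ± SD, n = 3.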

[23] = tested on: T47D; assay: Inhibition of hypoxia-induced VEGF mRNA expression in human T47D cells at 0.1 uM in presence of 1% O2 for 16 hrs by RT-PCR; assay type: functional; method in brief: as §3
[24] = tested on: HUVEC; assay: Cytotoxicity against HUVEC cells; assay type: cell-based; details: human
[25] = tested on: T47D; assay: Inhibition of mitochondrial respiratory chain complex 2 in human T47D cells assessed as decrease in oxygen consumption at 0.3 uM; assay type: functional, cell-based
Method in brief: (§4)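 Oxygen consumption measured in T47D cells permeabilized with digitonin (30 μM). Complex I respiration started with malate plus pyruvate. Rotenone was added as complex I blocker, then succinate (complex II substrate). Antimycin A was added to block complex III, then TMPD plus ascorbate (complex IV substrates) to restart respiration. Sample added at 0.3 μM.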

[26] = tested on: T47D; assay: Inhibition of mitochondrial respiratory chain complex 3 in human T47D cells assessed as decrease in oxygen consumption at 0.3 uM; assay type: functional, cell-based; method in brief: as §4
[27] = tested on: T47D; assay: Inhibition of mitochondrial respiratory chain complex 4 in human T47D cells assessed as decrease in oxygen consumption at 0.3 uM; assay type: functional, cell-based; method in brief: as §4
[28] = tested on: T47D; assay: Inhibition of mitochondrial respiratory chain complex in human T47D cells assessed as decrease in oxygen consumption in presence of antimycin A complex 3 inhibitor; assay type: functional, cell-based; method in brief: as §4
[29] = tested on: T47D; assay: Inhibition of mitochondrial respiratory chain complex in human T47D cells assessed as decrease in oxygen consumption in presence of TMPD and ascorbate complex 4 substrate; assay type: functional, cell-based; method in brief: as §4
[30] = tested on: T47D; assay: Inhibition of mitochondrial respiratory chain complex in human T47D cells assessed as decrease in oxygen consumption in presence of rotenone and succinate complex 1 substrate; assay type: functional, cell-based; method in brief: as §4
[31] = tested on: T47D; assay: Cytotoxicity against human T47D cells assessed as suppression of cell proliferation under normoxic condition at 10 nM after 6 days relative to control; assay type: functional
[32] = tested on: MDA-MB-231; assay: Cytotoxicity against human MDA-MB-231 cells assessed as suppression of cell proliferation under normoxic condition at 100 nM after 6 days relative to control; assay type: functional

Structure (SMILES) | inhibition [1] | inhibition [2] [%] | Activity [3] | Activity [4] | Activity [5] | Activity [6] | Activity [7] | Activity [8] | Activity [9] | Activity [10] | inhibition [11] | inhibition [12] | inhibition [13] | inhibition [14] | inhibition [15] | inhibition [16] | inhibition [17] | Activity [18] [%] | Activity [19] [%] | IC50 [20] [nM] | other results
CCCCCCCCCCCC[C@@H](O)[C@H]1CC[C@H]([C@H](O)CCCC[C@H](O)CCCCC[C@@H](O)CC2=CC(C)OC2=O)O1 (stereo in doubt; 3) | inactive | 50 | inactive | inactive | inactive | inactive | inactive | inactive | inactive | inactive | – | – | – | – | – | – | – | – | – | – | –
CCCCCCCCCCCC[C@@H](O)[C@H]1CC[C@H]([C@H](O)CCCC[C@H](O)CCCCC[C@@H](O)CC2=CC(C)OC2=O)O1 (stereo in doubt; 2) | inactive | 50 | inactive | inactive | inactive | inactive | inactive | inactive | inactive | inactive | Active | Active | inactive | Dose-dependent effect | inactive | Active | Dose-dependent effect | – | – | – | –
C=C(C)[C@H]1Cc2c(ccc3c2O[C@@H]2COc4cc(OC)c(OC)cc4[C@@H]2C3=O)O1 | – | – | – | – | – | – | – | – | – | – | – | – | – | – | – | – | Dose-dependent effect | – | – | – | –
CCCCCCCCCCCC[C@@H](O)[C@H]1CC[C@H]([C@H]2CC[C@H]([C@H](O)CCC(O)CCCCCC(O)CC3=CC(C)OC3=O)O2)O1 (stereo not given in full) | inactive | 50 | inactive | inactive | inactive | inactive | inactive | inactive | inactive | inactive | Active | Active | inactive | Dose-dependent effect | inactive | Active | Dose-dependent effect | <30 | <30 | > 1000 | IC50 [21]: 12 nM; inhibition at 0.1 µM [22]: 80%; inhibition at 0.1 µM [23]: 62%; Activity [24]: Non-toxic; inhibition [25]: inactive; inhibition [26]: inactive; inhibition [27]: inactive; inhibition [28]: inactive; inhibition [29]: inactive; inhibition [30]: inactive; Activity [31]: 50%; Activity [32]: <30%
CCCCCCCCCCCC[C@@H](O)[C@H]1CC[C@H]([C@H](O)CCCC[C@H](O)CCCCC[C@@H](O)CC2=CC(C)OC2=O)O1 (stereo in doubt; 3) [ANNONACIN] | – | – | – | – | – | – | – | – | – | – | – | – | – | – | – | – | – | <30 | <30 | > 1000 | Activity [31]: 50%; Activity [32]: <30%
CCCCCCCCCCCC[C@@H](O)[C@H]1CC[C@H]([C@H](O)CCCC[C@H](O)CCCCC[C@@H](O)CC2=CC(C)OC2=O)O1 (stereo in doubt; 2) [ANNONACIN] | – | – | – | – | – | – | – | – | – | – | – | – | – | – | – | – | – | – | – | > 1000 | IC50 [21]: 13 nM; inhibition at 0.1 µM [22]: 72%; inhibition at 0.1 µM [23]: 64%; Activity [24]: Non-toxic
